ChEMBL document CHEMBL1142973, “Enzymatically activated cycloSal-d4T-monophosphates: The third generation of cycloSal-pronucleotides” (J Med Chem, 2007)

Assays:
[1] = Chemical stability in phosphate buffer at pH 7.3; type: physicochemical
Procedure, shortened: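 Triesters incubated in aqueous 25 mM phosphate buffer, pH 7.3; hydrolysis products (d4TMP, salicyl alcohol) followed by HPLC to give half-lives.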

[2] = system: Human immunodeficiency virus 1; test: Antiviral activity against HIV1 in CEM/0 cells; type: functional, organism-based; conditions: Human immunodeficiency virus 1, CCRF-CEM
Procedure, shortened: (§1)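 CEM/0 cells at 4 × 10^5 cells/mL infected with HIV (HIV-1, or HIV-2 strain ROD) at ~100 CCID50 per mL; virus stocks from infected MT-4 cell supernatants. Mixed 1:1 with compound dilutions, 4-5 days; giant cell formation scored microscopically. EC50, means of two to three independent experiments.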

[3] = system: Human immunodeficiency virus 2; test: Antiviral activity against HIV2 ROD in CEM/0 cells; type: functional, organism-based; conditions: Human immunodeficiency virus 2, ROD, CCRF-CEM; procedure, shortened: as §1
[4] = system: Human immunodeficiency virus 2; test: Antiviral activity against HIV2 ROD in CEM/TK- cells; type: functional, organism-based; conditions: Human immunodeficiency virus 2, ROD
Procedure, shortened: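 Thymidine kinase-deficient CEM/TK- cells at 4 × 10^5 cells/mL infected with HIV-2 (ROD, MT-4-grown stock) at ~100 CCID50/mL; mixed 1:1 with compound dilutions; giant cell formation scored microscopically after 4-5 days. EC50 as means of two to three independent experiments.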

[5] = Hydrolysis half life in CEM cell extracts at pH 6.9; type: ADME; conditions: human, CEM (CCRF-CEM) cell extracts
[6] = Hydrolysis half life in […]/FCS medium at pH 7.6; type: ADME; conditions: cattle, […]/FCS culture medium
Procedure, shortened: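 Incubated in RPMI-1640 culture medium with 10% heat-inactivated fetal calf serum, pH 7.6; cleavage products followed by HPLC to derive half-lives.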

[7] = Hydrolysis half life in human serum at pH 6.8; type: ADME, cell-free
Procedure, shortened: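 Incubation in human serum pooled from hospital blood samples, pH 6.8, without acetic acid stop; products analysed by HPLC; half-life determined.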

Cc1cn([C@H]2C=C[C@@H](COP3(=O)OCc4cccc(C(C)(C)C)c4O3)O2)c(=O)[nH]c1=O (stereo partly specified)
half-life [1]: 73 h
EC50 [2]: 180 nM
EC50 [3]: 650 nM
EC50 [4]: 330 nM

Cc1cn([C@H]2C=C[C@@H](COP3(=O)OCc4cc(CCC(=O)OCOC(=O)C(C)C)ccc4O3)O2)c(=O)[nH]c1=O (stereo partly specified)
half-life [1]: 3.9 h
half-life [5]: 0.9 h
EC50 [2]: 260 nM
EC50 [3]: 600 nM
EC50 [4]: 1730 nM

Cc1cn([C@H]2C=C[C@@H](COP3(=O)OCc4cc([N+](=O)[O-])ccc4O3)O2)c(=O)[nH]c1=O (stereo partly specified)
EC50 [2]: 290 nM
EC50 [3]: 400 nM
EC50 [4]: 40000 nM

Cc1cn([C@H]2C=C[C@@H](COP3(=O)OCc4cc(C=O)ccc4O3)O2)c(=O)[nH]c1=O (stereo partly specified)
half-life [1]: 0.18 h
EC50 [2]: 410 nM
EC50 [3]: 150 nM
EC50 [4]: 5000 nM

Cc1cn([C@H]2C=C[C@@H](COP3(=O)OCc4cc(C=O)cc(C(C)(C)C)c4O3)O2)c(=O)[nH]c1=O (stereo partly specified)
half-life [1]: 0.95 h
EC50 [2]: 450 nM
EC50 [3]: 600 nM
EC50 [4]: 17500 nM

CC(=O)OC(OC(C)=O)c1ccc2c(c1)COP(=O)(OC[C@@H]1C=C[C@H](n3cc(C)c(=O)[nH]c3=O)O1)O2 (stereo partly specified)
half-life [1]: 1.2 h
half-life [5]: 0.08 h
half-life [6]: 0.9 h
half-life [7]: 1.5 h
EC50 [2]: 420 nM
EC50 [3]: 400 nM
EC50 [4]: 10500 nM

Cc1cn([C@H]2C=C[C@@H](COP3(=O)OCc4cc(Br)ccc4O3)O2)c(=O)[nH]c1=O (stereo partly specified)
half-life [1]: 0.88 h
EC50 [2]: 140 nM
EC50 [3]: 260 nM
EC50 [4]: 15000 nM

Cc1cn([C@H]2C=C[C@@H](CO)O2)c(=O)[nH]c1=O [STAVUDINE]
EC50 [2]: 480 nM
EC50 [3]: 630 nM
EC50 [4]: 47500 nM

CC(=O)OC(OC(C)=O)c1cc(C)c2c(c1)COP(=O)(OC[C@@H]1C=C[C@H](n3cc(C)c(=O)[nH]c3=O)O1)O2 (stereo partly specified)
half-life [1]: 2.3 h
half-life [5]: 0.08 h
half-life [6]: 1.5 h
half-life [7]: 3.6 h

Cc1cn([C@H]2C=C[C@@H](COP3(=O)OCc4cc(CCC(=O)OCOC(=O)C(C)(C)C)ccc4O3)O2)c(=O)[nH]c1=O (stereo partly specified)
half-life [1]: 5.6 h
half-life [5]: 0.38 h
EC50 [2]: 230 nM
EC50 [3]: 330 nM
EC50 [4]: 700 nM

Cc1cc(C=O)cc2c1OP(=O)(OC[C@@H]1C=C[C@H](n3cc(C)c(=O)[nH]c3=O)O1)OC2 (stereo partly specified)
half-life [1]: 0.35 h

Cc1cccc2c1OP(=O)(OC[C@@H]1C=C[C@H](n3cc(C)c(=O)[nH]c3=O)O1)OC2 (stereo partly specified)
half-life [1]: 17.5 h
half-life [5]: 14.5 h
EC50 [2]: 60 nM
EC50 [3]: 70 nM
EC50 [4]: 50 nM

CC(=O)OC(OC(C)=O)c1cc2c(c(C(C)(C)C)c1)OP(=O)(OC[C@@H]1C=C[C@H](n3cc(C)c(=O)[nH]c3=O)O1)OC2 (stereo partly specified)
half-life [1]: 7 h
half-life [5]: 0.12 h
half-life [6]: 4.7 h
half-life [7]: 8.7 h
EC50 [2]: 320 nM
EC50 [3]: 750 nM
EC50 [4]: 3000 nM
